How the values were obtained:
Type in all cases: functional
Mus musculus [1] = experiment: Percent increase in life span at dose 70 mg/kg/day in 10 mice implanted with P388 leukemia cell line
Summary of the method: (§1)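 Female DBA2 mice inoculated iv on day 0 with 10^4 P388 cells; single iv treatment on day 1 with drug as sulfate salt in physiological saline. Survival followed; %ILS from all deaths and survivors as (T/C × 100) − 100, maximal MST 30 days; survivors counted on days 30 and 60. Most experiments confirmed three times.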

Mus musculus [2] = experiment: Percent increase in life span at dose 60 mg/kg/day in 10 mice implanted with P388 leukemia cell line; summary of the method: as §1
Mus musculus [3] = experiment: Percent increase in life span at dose 55 mg/kg/day in 10 mice implanted with P388 leukemia cell line; summary of the method: as §1
Mus musculus [4] = experiment: Number of survivors of DBA2 mice on 60th day after inoculation with L1210 leukemia cell line intravenously at a dose of 50 mg/kg/day; 0/10; settings: route intravenous
Mus musculus [5] = experiment: Number of survivors on 30th day at dose 80 mg/kg/day in 10 mice implanted with P388 leukemia cell line; 7/10
Mus musculus [6] = experiment: Number of survivors on 60th day at dose mg/kg/day in 10 mice implanted with P388 leukemia cell line; 4/10
Mus musculus [7] = experiment: Percent increase in life span at dose 80 mg/kg/day in 10 mice implanted with P388 leukemia cell line; summary of the method: as §1
Mus musculus [8] = experiment: Number of survivors on 30th day at dose 70 mg/kg/day in 10 mice implanted with P388 leukemia cell line; 5/10
Mus musculus [9] = experiment: Number of survivors on 30th day at dose 40 mg/kg/day in 10 mice implanted with P388 leukemia cell line; 1/10
Mus musculus [10] = experiment: Number of survivors on 60th day at dose mg/kg/day in 10 mice implanted with P388 leukemia cell line; 7/10
Mus musculus [11] = experiment: Number of survivors on 60th day at dose mg/kg/day in 10 mice implanted with P388 leukemia cell line; 5/10
Mus musculus [12] = experiment: Percent increase in life span at dose 50 mg/kg/day in 10 mice implanted with P388 leukemia cell line; summary of the method: as §1
Mus musculus [13] = experiment: Number of survivors on 60th day at dose mg/kg/day in 10 mice implanted with P388 leukemia cell line; 2/10
Mus musculus [14] = experiment: Percent increase in life span at dose 40 mg/kg/day in 10 mice implanted with P388 leukemia cell line; summary of the method: as §1
Mus musculus [15] = experiment: Percent increase in life span of DBA2 mice after inoculation with L1210 leukemia intravenously at a dose of 50 mg/kg per day; settings: route intravenous
Summary of the method: (§2)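 Female DBA2 mice inoculated iv on day 0 with 10^4 L1210 cells; drugs given iv as sulfate salts in physiological saline, mostly once on day 1. %ILS from all deaths and survivors as (T/C × 100) − 100; survivors scored on days 30 and 60.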

Mus musculus [16] = experiment: Number of survivors of DBA2 mice on 30th day after inoculation with L1210 leukemia cell line intravenously at a dose of 50 mg/kg/day; 0/10; settings: route intravenous
Mus musculus [17] = experiment: Number of survivors on 30th day at dose 50 mg/kg/day in 10 mice implanted with P388 leukemia cell line; 2/10
Mus musculus [18] = experiment: Number of survivors on 30th day at dose 55 mg/kg/day in 10 mice implanted with P388 leukemia cell line; 7/10
Mus musculus [19] = experiment: Number of survivors on 30th day at dose 60 mg/kg/day in 10 mice implanted with P388 leukemia cell line; 5/10
Mus musculus [20] = experiment: Number of survivors on 60th day at dose mg/kg/day in 10 mice implanted with P388 leukemia cell line; 1/10
Mus musculus [21] = experiment: Percent increase in life span at dose 15 mg/kg/day in 10 mice implanted with P388 leukemia cell line; summary of the method: as §1
Mus musculus [22] = experiment: Number of survivors on 30th day at dose 5 mg/kg/day in 10 mice implanted with P388 leukemia cell line; 0/10
Mus musculus [23] = experiment: Number of survivors on 60th day at dose 20 mg/kg/day in 10 mice implanted with P388 leukemia cell line; 0/10
Mus musculus [24] = experiment: Number of survivors on 60th day at dose 30 mg/kg/day in 10 mice implanted with P388 leukemia cell line; 0/10
Mus musculus [25] = experiment: Number of survivors on 60th day at dose 50 mg/kg/day in 10 mice implanted with P388 leukemia cell line; 0/10
Mus musculus [26] = experiment: Number of survivors on 30th day at dose 15 mg/kg/day in 10 mice implanted with P388 leukemia cell line; 0/10
Mus musculus [27] = experiment: Number of survivors on 60th day at dose 15 mg/kg/day in 10 mice implanted with P388 leukemia cell line; 0/10
Mus musculus [28] = experiment: Number of survivors on 30th day at dose 50 mg/kg/day in 10 mice implanted with P388 leukemia cell line; 0/10
Mus musculus [29] = experiment: Number of survivors on 60th day at dose 5 mg/kg/day in 10 mice implanted with P388 leukemia cell line; 0/10
Mus musculus [30] = experiment: Number of survivors on 30th day at dose 20 mg/kg/day in 10 mice implanted with P388 leukemia cell line; 0/10
Mus musculus [31] = experiment: Percent increase in life span at dose 5 mg/kg/day in 10 mice implanted with P388 leukemia cell line; summary of the method: as §1
Mus musculus [32] = experiment: Percent increase in life span at dose 30 mg/kg/day in 10 mice implanted with P388 leukemia cell line; summary of the method: as §1
Mus musculus [33] = experiment: Number of survivors on 30th day at dose 40 mg/kg/day in 10 mice implanted with P388 leukemia cell line; 0/10
Mus musculus [34] = experiment: Number of survivors on 60th day at dose 40 mg/kg/day in 10 mice implanted with P388 leukemia cell line; 0/10
Mus musculus [35] = experiment: Percent increase in life span at dose 20 mg/kg/day in 10 mice implanted with P388 leukemia cell line; summary of the method: as §1
Mus musculus [36] = experiment: Number of survivors on 30th day at dose 30 mg/kg/day in 10 mice implanted with P388 leukemia cell line; 0/10
Mus musculus [37] = experiment: Number of survivors of DBA2 mice on 30th day after inoculation with L1210 leukemia cell line intravenously at a dose of 12.5 mg/kg/day; 0/10; settings: route intravenous
Mus musculus [38] = experiment: Number of survivors on 30th day at dose 5 mg/kg/day in 10 mice implanted with P388 leukemia cell line
Mus musculus [39] = experiment: Number of survivors on 30th day at dose 12.5 mg/kg/day in 10 mice implanted with P388 leukemia cell line
Mus musculus [40] = experiment: Number of survivors of DBA2 mice on 60th day after inoculation with L1210 leukemia cell line intravenously at a dose of 12.5 mg/kg/day; 0/10; settings: route intravenous
Mus musculus [41] = experiment: Percent increase in life span at dose 25 mg/kg/day in 10 mice implanted with P388 leukemia cell line
Mus musculus [42] = experiment: Number of survivors on 30th day at dose 15 mg/kg/day in 10 mice implanted with P388 leukemia cell line
Mus musculus [43] = experiment: Number of survivors on 60th day at dose 10 mg/kg/day in 10 mice implanted with P388 leukemia cell line
Mus musculus [44] = experiment: Number of survivors on 60th day at dose 12.5 mg/kg/day in 10 mice implanted with P388 leukemia cell line
Mus musculus [45] = experiment: Number of survivors on 30th day at dose 10 mg/kg/day in 10 mice implanted with P388 leukemia cell line
Mus musculus [46] = experiment: Number of survivors on 60th day at dose 15 mg/kg/day in 10 mice implanted with P388 leukemia cell line
Mus musculus [47] = experiment: Number of survivors on 30th day at dose 25 mg/kg/day in 10 mice implanted with P388 leukemia cell line
Mus musculus [48] = experiment: Number of survivors on 60th day at dose 5 mg/kg/day in 10 mice implanted with P388 leukemia cell line
Mus musculus [49] = experiment: Number of survivors on 60th day at dose 25 mg/kg/day in 10 mice implanted with P388 leukemia cell line
Mus musculus [50] = experiment: Percent increase in life span at dose 10 mg/kg/day in 10 mice implanted with P388 leukemia cell line; summary of the method: as §1
Mus musculus [51] = experiment: Percent increase in life span of DBA2 mice after inoculation with L1210 leukemia intravenously at a dose of 12.5 mg/kg per day; settings: route intravenous; summary of the method: as §2
Mus musculus [52] = experiment: Percent increase in life span at dose 12.5 mg/kg/day in 10 mice implanted with P388 leukemia cell line; summary of the method: as §1

With CCCCOC(=O)[C@H](Cc1c[nH]c2ccccc12)NC(=O)[C@@]1(O)[C@H](O)[C@]2(CC)C=CCN3CC[C@@]4(c5cc([C@@]6(C(=O)OC)C[C@H]7C[N@](CCc8c6[nH]c6ccccc86)C[C@](O)(CC)C7)c(OC)cc5N(C)[C@@]14C)[C@@H]32 the ILS at 70 mg/kg/day (Mus musculus [1]) was 52%, the ILS at 60 mg/kg/day (Mus musculus [2]) was 140% and the ILS at 55 mg/kg/day (Mus musculus [3]) was over 163%. It also gave a Survivors (Mus musculus [4]) of 0, a Survivors (Mus musculus [5]) of 7 and a Survivors (Mus musculus [6]) of 4. It also gave an ILS at 80 mg/kg/day (Mus musculus [7]) of over 216%, a Survivors (Mus musculus [8]) of 5 and a Survivors (Mus musculus [9]) of 1. The Survivors (Mus musculus [10]) was 7, the Survivors (Mus musculus [11]) was 5 and the ILS at 50 mg/kg/day (Mus musculus [12]) was 31.6%. For the same molecule, the Survivors (Mus musculus [13]) was 2, the ILS at 40 mg/kg/day (Mus musculus [14]) was 63% and the ILS at 50 mg/kg/day (Mus musculus [15]) was 44%. For the same molecule, the Survivors (Mus musculus [16]) was 0, the Survivors (Mus musculus [17]) was 2 and the Survivors (Mus musculus [18]) was 7. For the same molecule, the Survivors (Mus musculus [19]) was 5 and the Survivors (Mus musculus [20]) was 1.

CC[C@]1(O)C[C@@H]2C[N@](CCc3c([nH]c4ccccc34)[C@@](C(=O)OC)(c3cc4c(cc3OC)N(C)[C@@]3(C)[C@@](O)(C(=O)N[C@@H](CC(C)C)C(N)=O)[C@H](O)[C@]5(CC)C=CCN6CC[C@]43[C@@H]65)C2)C1 gave an ILS at 15 mg/kg/day (Mus musculus [21]) of 8.7%, a Survivors (Mus musculus [22]) of 0 and a Survivors (Mus musculus [23]) of 0. The Survivors (Mus musculus [24]) was 0, the Survivors (Mus musculus [25]) was 0 and the Survivors (Mus musculus [26]) was 0. The Survivors (Mus musculus [27]) was 0, the Survivors (Mus musculus [28]) was 0 and the ILS at 50 mg/kg/day (Mus musculus [12]) was 15.5%. It also gave a Survivors (Mus musculus [29]) of 0, a Survivors (Mus musculus [30]) of 0 and an ILS at 5 mg/kg/day (Mus musculus [31]) of 1.7%. For the same molecule, the ILS at 40 mg/kg/day (Mus musculus [14]) was 19%, the ILS at 30 mg/kg/day (Mus musculus [32]) was 1.7% and the Survivors (Mus musculus [33]) was 0. For the same molecule, the Survivors (Mus musculus [34]) was 0, the ILS at 20 mg/kg/day (Mus musculus [35]) was 1.7% and the Survivors (Mus musculus [36]) was 0.

CCOC(=O)[C@H](C)NC(=O)[C@@]1(O)[C@H](O)[C@]2(CC)C=CCN3CC[C@@]4(c5cc([C@@]6(C(=O)OC)C[C@H]7C[N@](CCc8c6[nH]c6ccccc86)C[C@](O)(CC)C7)c(OC)cc5N(C)[C@@]14C)[C@@H]32 showed an ILS at 15 mg/kg/day (Mus musculus [21]) of 39%, a Survivors (Mus musculus [37]) of 0 and a Survivors (Mus musculus [38]) of 0. For the same molecule, the Survivors (Mus musculus [39]) was 1, the Survivors (Mus musculus [40]) was 0 and the ILS at 25 mg/kg/day (Mus musculus [41]) was 63.8%. For the same molecule, the Survivors (Mus musculus [42]) was 0, the Survivors (Mus musculus [43]) was 2 and the Survivors (Mus musculus [44]) was 1. It also gave a Survivors (Mus musculus [45]) of 2, a Survivors (Mus musculus [46]) of 0 and a Survivors (Mus musculus [47]) of 2. The Survivors (Mus musculus [48]) was 0, the ILS at 5 mg/kg/day (Mus musculus [31]) was 27.6% and the Survivors (Mus musculus [49]) was 1. It also gave an ILS at 10 mg/kg/day (Mus musculus [50]) of 36.8%, an ILS at 12.5 mg/kg/day (Mus musculus [51]) of 50% and an ILS at 12.5 mg/kg/day (Mus musculus [52]) of 46%.
